Laboratory results: ChEMBL document CHEMBL1126160, “Synthesis and structure-activity relationships of 7-diazabicycloalkylquinolones, including danofloxacin, a new quinolone antibacterial agent for veterinary medicine” (J Med Chem, 1992)
Converted amounts (≈) assume the structure as drawn.

Experiments:
Type in all cases: functional
Salmonella enterica = assay: In vitro antibacterial activity against aerobically grown Salmonella choleraesuis (58B015)
[1] = test system: Bordetella bronchiseptica; assay: In vitro antibacterial activity against aerobically grown Bordetella bronchiseptica (73A009)
Procedure, shortened: (§1)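 Agar dilution MICs. Aerobic strains were tested on brain heart infusion agar and incubated aerobically at 37 °C for 18–20 h.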

[2] = test system: Actinobacillus pleuropneumoniae; assay: In vitro antibacterial activity against anaerobically grown Actinobacillus pleuropneumoniae ([…])
Procedure, shortened: (§2)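 Agar dilution MICs. Anaerobic strains were tested on tryptose agar with 5% bovine blood and incubated 48 h at 39 °C in an anaerobe chamber under N2/CO2/H2 (80:10:10).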

Trueperella pyogenes = assay: In vitro antibacterial activity against anaerobically grown Actinomyces pyogenes (14D002); procedure, shortened: as §2
Clostridium perfringens = assay: microbe, parasite or virus in culture
Escherichia coli [3] = assay: Escherichia coli DNA cleavage endpoint value which is the minimum amount required (in micro g/mL) to induce detectable cleavage of supercoiled pBR322 substrate to linear form (gyrase); details: read-out: MIC
Procedure, shortened: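 DNA gyrase A and B subunits were purified from E. coli overproducers. About 2 units of holoenzyme were incubated with pBR322 in Tris-HCl pH 7.5 containing MgCl2, spermidine, DTT, 0.2 mM ATP, BSA and tRNA. Drug was added as 2-fold serial dilutions, and reactions ran for 60 min at 25 °C. Reactions were stopped with SDS and proteinase K, then run on agarose and stained with ethidium. The endpoint was the lowest concentration giving detectable linear DNA.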

Staphylococcus aureus = assay: In vitro antibacterial activity against aerobically grown Staphylococcus aureus (54B004); procedure, shortened: as §1
[4] = In vitro evaluation for antibacterial activity against anaerobically grown Treponema hyodysenteriae (94A007); details: Brachyspira hyodysenteriae
[5] = In vitro antibacterial activity against Aerobically grown Pasteurella haemolytica (59B018); details: Mannheimia haemolytica; procedure, shortened: as §1
Pasteurella multocida = assay: In vitro antibacterial activity against aerobically grown Pasteurella multocida (59A006); procedure, shortened: as §1
Escherichia coli [6] = assay: In vitro antibacterial activity against aerobically grown Escherichia coli (51A538); procedure, shortened: as §1
Phocaeicola vulgatus = assay: In vitro antibacterial activity against anaerobically grown Bacteroides vulgatus (78D029); procedure, shortened: as §2

Row | Compound | MIC (Salmonella enterica) [µg/mL] | MIC [1] [µg/mL] | MIC [2] [µg/mL] | MIC (Trueperella pyogenes) [µg/mL] | MIC (Clostridium perfringens) [µg/mL] | minimum concentration inducing gyrase-mediated DNA cleavage (Escherichia coli [3]) [µg/mL] | MIC (Staphylococcus aureus) [µg/mL] | MIC [4] [µg/mL] | MIC [5] [µg/mL] | MIC (Pasteurella multocida) [µg/mL] | MIC (Escherichia coli [6]) [µg/mL] | MIC (Phocaeicola vulgatus) [µg/mL]
1 | CN1[C@@H]2CC[C@H]1CN(c1c(F)cc3c(=O)c(C(=O)O)cn(CCF)c3c1F)C2 | 1.56 (≈ 3.95 µM) | 6.25 (≈ 15.8 µM) | 0.39 (≈ 0.986 µM) | > 3.13 | 0.78 (≈ 1.97 µM) | 0.39 | 1.56 (≈ 3.95 µM) | > 3.13 | 0.78 (≈ 1.97 µM) | 0.39 (≈ 0.986 µM) | 0.78 (≈ 1.97 µM) | > 3.13
2 | CCn1cc(C(=O)O)c(=O)c2cc(F)c(N3C[C@H]4CC[C@@H](C3)N4C)c(F)c21 | 1.56 (≈ 4.13 µM) | 12.5 (≈ 33.1 µM) | 0.2 (≈ 0.53 µM) | 6.25 (≈ 16.6 µM) | 1.56 (≈ 4.13 µM) | 3.12 | 0.39 (≈ 1.03 µM) | 6.25 (≈ 16.6 µM) | 0.39 (≈ 1.03 µM) | 0.2 (≈ 0.53 µM) | 0.78 (≈ 2.07 µM) | > 25
3 | C=Cn1cc(C(=O)O)c(=O)c2cc(F)c(N3CC[C@H]4CCC(C3)N4C)cc21 | 1.56 (≈ 4.2 µM) | 1.56 (≈ 4.2 µM) | 0.78 (≈ 2.1 µM) | > 3.13 | 0.78 (≈ 2.1 µM) | 6.25 | 1.56 (≈ 4.2 µM) | 3.13 (≈ 8.43 µM) | 1.56 (≈ 4.2 µM) | 0.2 (≈ 0.538 µM) | 0.78 (≈ 2.1 µM) | > 3.13
4 | CN1C2CC[C@@H]1CCN(c1cc3c(cc1F)c(=O)c(C(=O)O)cn3C)C2 | 6.25 (≈ 17.4 µM) | > 25 |  |  |  | 6.25 | 1.56 (≈ 4.34 µM) |  | 6.25 (≈ 17.4 µM) | 6.25 (≈ 17.4 µM) | 6.25 (≈ 17.4 µM) | 
5 | Cl.O.O=C(O)c1cn(-c2ccc(F)cc2)c2cc(N3CCN4CCC3CC4)c(F)cc2c1=O | 0.2 | 1.56 | 0.05 | 3.13 | 0.1 | 0.78 | 0.2 | 0.78 | 0.1 | 0.02 | 0.2 | 0.78
6 | CCn1cc(C(=O)O)c(=O)c2cc(F)c(N3CC[C@H]4CCC(C3)N4C)c(F)c21 | 1.56 (≈ 3.99 µM) | 1.56 (≈ 3.99 µM) | 0.78 (≈ 1.99 µM) | > 3.13 | 3.13 (≈ 8 µM) | 3.12 | 0.78 (≈ 1.99 µM) | > 3.13 | 0.78 (≈ 1.99 µM) | 0.2 (≈ 0.511 µM) | 0.39 (≈ 0.996 µM) | > 3.13
7 | O=C(O)c1cn(-c2ccc(F)cc2)c2cc(N3CCN4CCCC3C4)c(F)cc2c1=O (configuration not stated) | 0.2 (≈ 0.47 µM) | 1.56 (≈ 3.67 µM) | 0.05 (≈ 0.118 µM) | 3.13 (≈ 7.36 µM) | 0.2 (≈ 0.47 µM) | 0.78 | 0.1 (≈ 0.235 µM) | 0.2 (≈ 0.47 µM) | 0.05 (≈ 0.118 µM) | 0.01 (≈ 0.0235 µM) | 0.1 (≈ 0.235 µM) | 0.39 (≈ 0.917 µM)
8 | CN1[C@@H]2CC[C@H]1CN(c1cc3c(cc1F)c(=O)c(C(=O)O)cn3-c1ccc(F)cc1)C2.Cl.O | > 1.56 | > 1.56 | 0.78 | > 3.13 | 3.13 |  | 0.78 | 1.56 | 0.78 | 0.2 | 1.56 | 0.78
9 | CN1C[C@@H]2C[C@H]1CN2c1c(F)cc2c(=O)c(C(=O)O)cn(C3CC3)c2c1F |  | 0.39 (≈ 1.04 µM) | < 0.05 | 0.78 (≈ 2.08 µM) | 3.12 (≈ 8.31 µM) | 0.39 | 0.1 (≈ 0.266 µM) | 1.56 (≈ 4.16 µM) | < 0.05 | < 0.05 | < 0.05 | 3.12 (≈ 8.31 µM)
10 | CN1[C@@H]2CC[C@H]1CN(c1cc3c(cc1F)c(=O)c(C(=O)O)cn3CCF)C2.Cl.O | 0.39 | 3.13 | 0.1 |  | 0.39 | 3.12 | 0.2 | 3.13 | 0.2 | 0.2 | 0.2 | 6.25
